This is a sample that favours compounds with a hit; in the whole collection about 7.9% have one here.
HEK293 NFkB inh: lowers PMA/ionomycin-induced NF-kB signal in HEK293 cells | inhibition, % at 3 µM | HEK-293 NF-kB luciferase reporter, luminescence | actives 0.21% (n = 62,000);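 active means inhibition above the mean of all tested compounds plus 3 SD, cut at about 40% in these data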;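 further: 0% = stimulated DMSO wells and 100% = 10 µM reference inhibitor 5653914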
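System – HEK-293 cells with stable firefly luciferase reporter driven by four HIV NF-kB elements · Doses – one dose, 3 µM · Schedule – 1 h compound pre-incubation, 16 h PMA/ionomycin at 37 °C · Technique – luminescence from luciferase substrate reagent · Measure – percent inhibition normalized per plate to DMSO and reference-inhibitor controls · Replicates – tested once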
JNK3 blocker: blocks human JNK3 kinase activity; purified JNK3 kinase activity, HTS; AID 746; inhibition, % at 8 µM; actives 0.61% (n = 60,000); in the data active means inhibition above about 17%;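 further: 0% = DMSO and 100% = reference inhibitor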
D1 allo mod: allosterically modulates the human D1 dopamine receptor | P21728 | HEK293 D1, CRE-luciferase, dopamine EC30 potentiation; actives deviate in either direction | B-score at 10 µM | actives 5.9% (n = 58,000);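 active means luminescence count or its row- and column-corrected plate score outside the 99.7% band of the plate's sample wells, on either side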
Target sequence (P21728 whole entry, looked up): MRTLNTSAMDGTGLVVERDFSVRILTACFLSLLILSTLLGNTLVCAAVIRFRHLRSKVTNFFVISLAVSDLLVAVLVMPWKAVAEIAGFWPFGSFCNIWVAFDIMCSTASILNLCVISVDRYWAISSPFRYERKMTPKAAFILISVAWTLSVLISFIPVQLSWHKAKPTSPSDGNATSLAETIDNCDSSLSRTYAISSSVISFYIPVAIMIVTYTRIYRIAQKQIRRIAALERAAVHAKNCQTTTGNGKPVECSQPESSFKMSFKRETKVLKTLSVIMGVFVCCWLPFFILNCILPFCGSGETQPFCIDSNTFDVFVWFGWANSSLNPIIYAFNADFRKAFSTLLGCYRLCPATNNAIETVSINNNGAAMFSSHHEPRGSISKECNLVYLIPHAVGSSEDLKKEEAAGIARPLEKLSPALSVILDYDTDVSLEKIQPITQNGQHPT
SF1 activator: activators of human nuclear receptor SF-1; CHO-K1 Gal4-SF-1 LBD luciferase reporter; % increase over DMSO SF-1-specific signal; activation, % at 10 µM; actives 1.9% (n = 65,000); AID 522;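 active means activation above the mean activation of all tested compounds plus 3 SD, cut at about 50% in these data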
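System: CHO-K1 cells with Gal4–hSF-1 LBD chimera plus Gal4-driven luciferase; quantity: 4,000 CHO-K1 cells per well; compound: one dose, 10 µM compound, 1% DMSO; times: 20 h compound treatment, 37 °C; measured by: SteadyLite luciferase luminescence; read-out: percent activation versus DMSO; benchmarks: DMSO and mock-transfected background; replicates: one test per compound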
RORA act: activates the human nuclear receptor RORA; P35398; CHO-K1 Gal4-RORA LBD luciferase reporter, luminescence; percent increase over mock-subtracted basal signal; activation, % at 10 µM; actives 1.5% (n = 65,000); AID 560;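 active means activation above the mean of all tested compounds plus 3 SD, cut at about 49% in these data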;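 further: 0% = DMSO-treated RORA cells and 100% = added signal equal to DMSO minus mock-transfected cells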
D1 PAM confirm: confirmation of human D1 dopamine receptor allosteric modulators; shares compounds with D1 allo mod; actives 88% (n = 2,200); HEK293 D1 CRE-luciferase, dopamine EC30 potentiation; hits give high values; AID 642; luminescence at 10 µM;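 active means luminescence in either of two replicates above the same-plate mean plus 3 SD of the low-dose dopamine control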
D1 ag no DA: activates D1 CRE-luciferase signal without dopamine present; HEK293 D1 CRE-luciferase, luminescence, no dopamine; hits give high values; shares compounds with D1 allo mod; AID 646; actives 0.8% (n = 1,900); luminescence at 10 µM; in the data active means luminescence above about 3900
Isoprot counter: alters isoproterenol CRE-luciferase response in HEK293 cells; actives 63% (n = 2,200); calls only at 10 µM; shares compounds with D1 allo mod; HEK293 D1 CRE-luciferase, isoproterenol EC30 counter-screen;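 active means luminescence in either replicate above plate mean of wells with a partly effective reference agonist dose plus 3 SD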;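 further: isoproterenol raises cAMP through native beta-adrenoceptor Gs so signal bypasses D1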
The depositor's hits bear a star; i = inactive; x = no result given; + = active, no number.

SMILES | HEK293 NFkB inh | JNK3 blocker | D1 allo mod | SF1 activator | RORA act | D1 PAM confirm | D1 ag no DA | Isoprot counter
CCOc1cc(C(=O)N2CCOCC2)ccc1OCc1ccccc1 | 11.0 | -6.4 | -0.252 | 10.9 | -1.8 | x | x | x
C=CCn1c(Cc2cccs2)nnc1SCC(=O)Nc1cc(OC)cc(OC)c1 | 11.0 | -4.6 | 0.928 | 5.4 | 5.7 | x | x | x
Cc1[nH]c2ccc(F)cc2c(=O)c1SC(F)(F)C(F)C(F)(F)F (stereo not given) | x | 0.7 | 0.0712 | 13.0 | -15.9 | x | x | x
CCCn1c(C)cc(=O)c2cc(NC(=O)c3ccccn3)ccc21 | 24.8 | -0.9 | 0.0617 | -2.3 | 0.6 | x | x | x
COC(=O)c1cn(C(=O)OC)c2ccccc12 | 8.5 | 8.8 | -0.364 | -9.8 | 1.1 | x | x | x
Nc1nc(NCc2ccccc2)nc(-c2ccccc2)n1 | 7.9 | 6.2 | 21* | 7.1 | -5.4 | 23340* | x | +
O=C(NCC(c1cccnc1)N1CCOCC1)Nc1ccccc1 (stereo not given) | 12.0 | 4.6 | -0.356 | 11.5 | -3.6 | x | x | x
Cc1cccc(-n2ncc3c(N4CCOCC4)ncnc32)c1 | 4.5 | -3.8 | x | -64.6 | -67.3 | x | x | x
CCN(CC)S(=O)(=O)c1ccc(F)c(C(=O)NCCC(C)C)c1 | 14.0 | -2.4 | -0.857 | -5.7 | -2.6 | x | x | x
CN1CCN(c2ccc(Cl)cc2NC(=O)c2cccc(S(=O)(=O)N(C)C)c2)CC1 | 11.1 | 3.6 | 5.21* | 9.1 | -14.4 | 13264* | 1580 | i
Cc1nc2ccc(C(=O)O)cc2c2c1CC(C)S2 (stereo not given) | 5.0 | 1.6 | x | 14.6 | -0.7 | x | x | x
N#Cc1ccccc1Cn1c(-c2cscn2)nc2ccccc21 | 18.8 | 0.3 | 13.4* | -4.5 | 5.8 | 15376* | 1480 | +
CCCc1nc2scc(-c3ccccc3)c2c(=O)n1N | 4.1 | 2.9 | 5.96* | -8.1 | 0.0 | 8892* | 1584 | i
Cc1nnc(SCC(=O)NCCc2ccccc2)[nH]c1=O | 8.3 | -4.8 | -0.0512 | 14.2 | -7.2 | x | x | x
COc1cc2c(=O)n(CCCN3CCOCC3)c(=S)[nH]c2c(OC)c1OC | -3.8 | 1.0 | 0.0549 | -4.8 | -2.6 | x | x | x
COC(=O)c1ccccc1Nc1cc(C)nc2nc(C)nn12 | 3.5 | 3.2 | 0.42 | -18.0 | 22.7 | x | x | x
Cc1ccnn2c(-c3ccccc3)c3c(=O)n(C)c(=O)n(C)c3c12 | 15.7 | 1.6 | 9.07* | -9.8 | -13.6 | 12160* | 1656 | +
CCOC(=O)C1=C(N)OC2=C(C(=O)CCC2)C1c1ccc(C)s1 (stereo not given) | 9.0 | 5.1 | -0.668 | 11.8 | -11.7 | x | x | x
COc1ccc(Cc2nnc(NC(=O)c3c(-c4ccccc4)noc3C)s2)cc1OC | 10.3 | 0.2 | x | -0.3 | 12.0 | x | x | x
Cc1ccc(OCCN2C(=O)OC(C)(C)C2(C)O)cc1 (stereo not given) | -17.9 | 2.4 | 5.52* | 23.0 | 7.6 | 7404* | 1572 | i
Cc1ccnc(SCCn2c(N3CC(C)CC(C)C3)nc3c2c(=O)n(C)c(=O)n3C)n1 (stereo not given) | -6.3 | 5.7 | 3.02* | -0.4 | -10.6 | 5916* | 1664 | +
Cc1nnc2c(NC(C)C)nc3ccccc3n12 | x | -2.7 | 15.8* | -18.4 | -2.5 | 12020* | 1592 | +
Cc1ccc(-n2nc3c(c2NC(=O)c2c(-c4ccccc4Cl)noc2C)CSC3)cc1 | 0.2 | -2.8 | 4.57* | -2.8 | -27.0 | 4636 | 1496 | i
Cc1cc(Cn2ccnc2)c(C)cc1Cn1ccnc1 | x | -0.1 | 0.208 | -4.8 | -12.9 | x | x | x
COc1ccccc1-c1cc(C2CC2)nc(N)c1C#N | -10.1 | 1.6 | 9.4* | -4.0 | 14.3 | 11344* | 1800 | +
SMILES | HEK293 NFkB inh | JNK3 blocker | D1 allo mod | SF1 activator | RORA act | D1 PAM confirm | D1 ag no DA | Isoprot counter
Cc1cc(C)n(-c2nc3c(c(=O)[nH]c(=O)n3C)n2Cc2cccc(Br)c2)n1 | 13.3 | -2.3 | 1.08 | -6.7 | 8.2 | x | x | x
Cc1cccc(Cc2c(C)nc3c(C(=O)NCc4ccco4)cnn3c2C)c1 | 19.7 | -5.7 | 3.89* | 5.7 | 18.4 | 8112* | 1484 | i
CCOC(=O)c1ccc(NC(=O)c2ccc3c(c2)OCO3)cc1 | -14.8 | -4.6 | 0.293 | 37.3 | 29.5 | x | x | x
C(=N\C(/N=C/c1ccco1)c1ccco1)/c1ccco1 | 10.6 | -0.3 | 8.78* | 1.9 | 6.2 | 17580* | 1572 | i
Cc1[nH]n(-c2ccccc2)c(=O)c1S(=O)(=O)c1ccccc1 | 21.2 | x | 4.08* | 9.5 | 7.2 | 11060* | 1692 | i
O=C(Cc1cccs1)Nc1ccccc1NC(=O)Cc1cccs1 | 10.8 | -2.7 | 4.9* | -17.6 | -6.0 | 5744 | 1712 | i
Cc1ccc(-n2c(=O)[nH]cc(C(=O)Nc3ccc4c(c3)OCCO4)c2=O)cc1C | 19.0 | 5.4 | 0.0929 | 0.1 | -2.3 | x | x | x
CCCc1cc(=O)[nH]c(NCc2ccc(Cl)cc2)n1 | 2.5 | 4.4 | 2.85* | -4.7 | -12.9 | 8064* | 1432 | i
Cc1cc(NC(=O)c2cc(S(=O)(=O)N3CCCCC3)ccc2C)n(-c2ccccn2)n1 | 15.5 | 5.6 | 21.2* | -7.8 | 16.6 | 16476* | 1732 | +
CC1CCN(C(=O)CSc2nnc(CN3CCOCC3)n2-c2ccccc2)CC1 | 11.2 | 6.7 | 0.253 | 4.5 | -5.0 | x | x | x
CN1CCN(c2nc(-c3ccccc3)c3cc(Cl)ccc3n2)CC1 | -1.6 | -4.8 | 4.98* | -0.9 | 1.6 | 11380* | 1508 | i
COc1cc2c(cc1OC)CN(CC(=O)NC(=O)NCc1ccco1)CC2 | 5.0 | 3.3 | 6.79* | -16.8 | -4.1 | 8812* | x | i
CCOC(=O)c1sc2ccc(S(=O)(=O)N3CCCCC3)cc2c1N | 6.6 | x | 1.45 | 5.8 | -0.2 | x | x | x
Brc1ccccc1Cn1c(-c2cncs2)nc2ccccc21 | 6.6 | -2.1 | 10.2* | -10.2 | -8.3 | 19056* | 1708 | +
Cc1c(/C(O)=C2/C(=O)C(=O)N(CCN3CCOCC3)C2c2cccs2)cnn1-c1ccccc1 (stereo not given) | 0.6 | -3.3 | -1.39 | 11.8 | 6.4 | x | x | x
Cc1nnc(NC(=O)CSc2nnc(Cc3cccn3C)n2-c2cccc(C(F)(F)F)c2)s1 | 11.3 | -5.2 | 3.38* | 31.5 | 8.7 | 5796 | 1516 | i
COc1cccc(-n2nnc3c(=O)n(CC(=O)N4CCC(Cc5ccccc5)CC4)cnc32)c1 | 10.2 | x | -0.468 | -1.6 | -5.2 | x | x | x
CCOC(=O)c1sc(N)nc1-c1ccccc1 | 2.5 | 2.8 | 11.7* | 0.0 | -0.3 | 13660* | 1536 | +
Cc1ccc2cc(CN(C)C(=O)C3CCCO3)c(=O)[nH]c2c1 (stereo not given) | 5.3 | 5.2 | x | -13.9 | 4.4 | x | x | x

Screens as filed in PubChem BioAssay.
